According to ChEMBL document CHEMBL1914394, “Synthesis and spectroscopic characterization of 4-butoxyethoxy-N-octadecyl-1,8-naphthalimide as a new fluorescent probe for the determination of proteins” (Bioorg Med Chem Lett, 2011):

Tests used:
Albumin [1] = target: T1, Albumin (Bos taurus, UniProt P02769); test: Binding affinity to bovine serum albumin assessed as decrease in fluorescence intensity at 1.5 x 10^-5 mol/L at pH 7.4 by fluorescence spectroscopy in presence of K+ cations; assay type: ADME; conditions: cattle, isolated protein, pH 7.4, 15 µM
T1 sequence (P02769 whole entry): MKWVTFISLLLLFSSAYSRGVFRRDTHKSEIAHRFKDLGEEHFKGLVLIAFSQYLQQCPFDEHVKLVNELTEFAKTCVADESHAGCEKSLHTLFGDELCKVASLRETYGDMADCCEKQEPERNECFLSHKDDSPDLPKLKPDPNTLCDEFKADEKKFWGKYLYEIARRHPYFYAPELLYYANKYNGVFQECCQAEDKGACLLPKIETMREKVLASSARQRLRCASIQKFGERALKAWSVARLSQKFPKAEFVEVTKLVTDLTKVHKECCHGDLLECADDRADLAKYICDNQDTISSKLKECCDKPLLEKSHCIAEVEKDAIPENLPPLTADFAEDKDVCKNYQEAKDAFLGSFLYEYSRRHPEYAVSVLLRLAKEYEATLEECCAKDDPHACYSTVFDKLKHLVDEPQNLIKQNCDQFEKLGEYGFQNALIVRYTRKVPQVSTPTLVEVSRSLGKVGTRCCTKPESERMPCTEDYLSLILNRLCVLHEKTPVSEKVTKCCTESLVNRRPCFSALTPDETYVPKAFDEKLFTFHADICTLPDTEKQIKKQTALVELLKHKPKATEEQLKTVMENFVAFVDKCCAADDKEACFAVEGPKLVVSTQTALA
Summary of the method: (§1)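 Fluorescence of the BON–BSA system in HCl–Tris pH 7.4 recorded with each interfering ion or amino acid added at different concentrations. Excitation 373 nm; emission scanned 390–550 nm; intensity change noted.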

Albumin [2] = target: T1, Albumin; test: Binding affinity to bovine serum albumin assessed as quenching constant at pH 7.4 at 293K by fluorescence spectroscopy; conditions: cattle, isolated protein
Albumin [3] = target: T1, Albumin; test: Binding affinity to bovine serum albumin assessed as decrease in fluorescence intensity at 1.5 x 10^-5 mol/L at pH 7.4 by fluorescence spectroscopy in presence of Cr3+ cations; assay type: ADME; conditions: cattle, isolated protein, pH 7.4, 15 µM; summary of the method: as §1
Albumin [4] = target: T1, Albumin; test: Binding affinity to bovine serum albumin assessed as decrease in fluorescence intensity at 1.5 x 10^-5 mol/L at pH 7.4 by fluorescence spectroscopy in presence of PO42+ anions; assay type: ADME; conditions: cattle, isolated protein, pH 7.4, 15 µM; summary of the method: as §1
Albumin [5] = target: T1, Albumin; test: Binding affinity to bovine serum albumin assessed as stem-volmer quenching constant at pH 7.4 at 298K by fluorescence spectroscopic analysis; assay type: ADME; conditions: cattle, isolated protein
Summary of the method: (§2)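 BSA intrinsic fluorescence titrated with increasing BON in HCl–Tris buffer, pH 7.4, at each of four temperatures. F0/F (without/with BON) plotted against BON concentration; the Stern–Volmer quenching constant KSV is taken from the linear fit.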

Albumin [6] = target: T1, Albumin; test: Binding affinity to bovine serum albumin assessed as decrease in fluorescence intensity at 1.5 x 10^-5 mol/L at pH 7.4 by fluorescence spectroscopy in presence of Mg2+ cations; assay type: ADME; conditions: cattle, isolated protein, pH 7.4, 15 µM; summary of the method: as §1
Albumin [7] = target: T1, Albumin; test: Binding affinity to bovine serum albumin assessed as decrease in fluorescence intensity at 1.5 x 10^-5 mol/L at pH 7.4 by fluorescence spectroscopy in presence of Pb2+ cations; assay type: ADME; conditions: cattle, isolated protein, pH 7.4, 15 µM; summary of the method: as §1
Albumin [8] = target: T1, Albumin; test: Binding affinity to bovine serum albumin assessed as decrease in fluorescence intensity at 1.5 x 10^-5 mol/L at pH 7.4 by fluorescence spectroscopy in presence of Cu2+ cations; assay type: ADME; conditions: cattle, isolated protein, pH 7.4, 15 µM; summary of the method: as §1
Albumin [9] = target: T1, Albumin; test: Binding affinity to bovine serum albumin assessed as quenching constant at pH 7.4 at 293K by fluorescence spectroscopic analysis; assay type: ADME; conditions: cattle, isolated protein
Summary of the method: (§3)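 Quenching series of BSA with rising BON levels in HCl–Tris pH 7.4, run at four temperatures. KSV comes from the F0/F versus [BON] Stern–Volmer plot. The bimolecular quenching rate constant is calculated as Kq = KSV/τ0, with a biopolymer fluorescence lifetime τ0 of 10^-8 s.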

Albumin [10] = target: T1, Albumin; test: Binding affinity to bovine serum albumin assessed as quenching constant at pH 7.4 at 298K by fluorescence spectroscopic analysis; assay type: ADME; conditions: cattle, isolated protein; summary of the method: as §3
Albumin [11] = target: T1, Albumin; test: Binding affinity to bovine serum albumin assessed as decrease in fluorescence intensity at 1.5 x 10^-5 mol/L at pH 7.4 by fluorescence spectroscopy in presence of Fe3+ cations; assay type: ADME; conditions: cattle, isolated protein, pH 7.4, 15 µM; summary of the method: as §1
Albumin [12] = target: T1, Albumin; test: Binding affinity to bovine serum albumin assessed as decrease in fluorescence intensity at 10^-5 mol/L at pH 7.4 at 298K by fluorescence spectroscopy in presence of warfarin; assay type: ADME; set-up: scale not given: the % may be the effect or the level left; conditions: cattle, isolated protein, pH 7.4, 10 µM
Summary of the method: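 Site-marker displacement by fluorescence titration: BON and BSA held at a 10:1 molar ratio, then warfarin added stepwise to the mixture. Excitation 280 nm; emission recorded 290–400 nm.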

Albumin [13] = target: T1, Albumin; test: Binding affinity to bovine serum albumin assessed as binding constant at pH 7.4 at 308K by fluorescence spectroscopic analysis; assay type: ADME; conditions: cattle, isolated protein
Summary of the method: (§4)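 BSA fluorescence quenched by BON in HCl–Tris, pH 7.4, at four temperatures. Binding constants come from fitting the quenching data to the modified Stern–Volmer equation.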

Albumin [14] = target: T1, Albumin; test: Binding affinity to bovine serum albumin assessed as decrease in fluorescence intensity at 1.5 x 10^-5 mol/L at pH 7.4 by fluorescence spectroscopy in presence of tyrosine; assay type: ADME; conditions: cattle, isolated protein, pH 7.4, 15 µM; summary of the method: as §1
Albumin [15] = target: T1, Albumin; test: Binding affinity to bovine serum albumin assessed as binding constant at pH 7.4 at 303K by fluorescence spectroscopic analysis; assay type: ADME; conditions: cattle, isolated protein; summary of the method: as §4
Albumin [16] = target: T1, Albumin; test: Binding affinity to bovine serum albumin assessed as decrease in fluorescence intensity at 1.5 x 10^-5 mol/L at pH 7.4 by fluorescence spectroscopy in presence of SO42+ anions; assay type: ADME; conditions: cattle, isolated protein, pH 7.4, 15 µM; summary of the method: as §1
Albumin [17] = target: T1, Albumin; test: Binding affinity to bovine serum albumin assessed as decrease in fluorescence intensity at 1.5 x 10^-5 mol/L at pH 7.4 by fluorescence spectroscopy in presence of Na+ cations; assay type: ADME; conditions: cattle, isolated protein, pH 7.4, 15 µM; summary of the method: as §1
Albumin [18] = target: T1, Albumin; test: Binding affinity to bovine serum albumin assessed as binding constant at pH 7.4 at 293K by fluorescence spectroscopic analysis; assay type: ADME; conditions: cattle, isolated protein; summary of the method: as §4
Albumin [19] = target: T1, Albumin; test: Binding affinity to bovine serum albumin assessed as decrease in fluorescence intensity at 1.5 x 10^-5 mol/L at pH 7.4 by fluorescence spectroscopy in presence of Mo6+ cations; assay type: ADME; conditions: cattle, isolated protein, pH 7.4, 15 µM; summary of the method: as §1
Albumin [20] = target: T1, Albumin; test: Binding affinity to bovine serum albumin assessed as decrease in fluorescence intensity at 1.5 x 10^-5 mol/L at pH 7.4 by fluorescence spectroscopy in presence of Cl- anions; assay type: ADME; conditions: cattle, isolated protein, pH 7.4, 15 µM; summary of the method: as §1
Albumin [21] = target: T1, Albumin; test: Binding affinity to bovine serum albumin assessed as decrease in fluorescence intensity peak2 at 1.71 x 10^-5 mol/L at pH 7.4 at 293K by three-dimensional fluorescence spectroscopy analysis; assay type: ADME; set-up: scale not given: the % may be the effect or the level left; conditions: cattle, isolated protein, pH 7.4, 17.1 µM
Albumin [22] = target: T1, Albumin; test: Binding affinity to bovine serum albumin assessed as decrease in fluorescence intensity at 1.5 x 10^-5 mol/L at pH 7.4 by fluorescence spectroscopy in presence of Zn2+ cations; assay type: ADME; conditions: cattle, isolated protein, pH 7.4, 15 µM; summary of the method: as §1
Albumin [23] = target: T1, Albumin; test: Binding affinity to bovine serum albumin assessed as stem-volmer quenching constant at pH 7.4 at 308K by fluorescence spectroscopic analysis; assay type: ADME; conditions: cattle, isolated protein; summary of the method: as §2
Albumin [24] = target: T1, Albumin; test: Binding affinity to bovine serum albumin assessed as decrease in fluorescence intensity at 1.5 x 10^-5 mol/L at pH 7.4 by fluorescence spectroscopy in presence of Ni2+ cations; assay type: ADME; conditions: cattle, isolated protein, pH 7.4, 15 µM; summary of the method: as §1
Albumin [25] = target: T1, Albumin; test: Binding affinity to bovine serum albumin assessed as stem-volmer quenching constant at pH 7.4 at 293K by fluorescence spectroscopic analysis; assay type: ADME; conditions: cattle, isolated protein; summary of the method: as §2
Albumin [26] = target: T1, Albumin; test: Binding affinity to bovine serum albumin assessed as decrease in fluorescence intensity at 1.5 x 10^-5 mol/L at pH 7.4 by fluorescence spectroscopy in presence of Br- anions; assay type: ADME; conditions: cattle, isolated protein, pH 7.4, 15 µM; summary of the method: as §1
Albumin [27] = target: T1, Albumin; test: Binding affinity to bovine serum albumin assessed as binding constant at pH 7.4 at 298K by fluorescence spectroscopic analysis; assay type: ADME; conditions: cattle, isolated protein; summary of the method: as §4
Albumin [28] = target: T1, Albumin; test: Binding affinity to bovine serum albumin assessed as decrease in fluorescence intensity at 1.5 x 10^-5 mol/L at pH 7.4 by fluorescence spectroscopy in presence of Mn2+ cations; assay type: ADME; conditions: cattle, isolated protein, pH 7.4, 15 µM; summary of the method: as §1
Albumin [29] = target: T1, Albumin; test: Binding affinity to bovine serum albumin assessed as decrease in fluorescence intensity at 1.5 x 10^-5 mol/L at pH 7.4 by fluorescence spectroscopy in presence of proline; assay type: ADME; conditions: cattle, isolated protein, pH 7.4, 15 µM; summary of the method: as §1
Albumin [30] = target: T1, Albumin; test: Binding affinity to bovine serum albumin assessed as decrease in fluorescence intensity at 1.5 x 10^-5 mol/L at pH 7.4 by fluorescence spectroscopy in presence of Ca2+ cations; assay type: ADME; conditions: cattle, isolated protein, pH 7.4, 15 µM; summary of the method: as §1
Albumin [31] = target: T1, Albumin; test: Binding affinity to bovine serum albumin assessed as quenching constant at pH 7.4 at 308K by fluorescence spectroscopic analysis; assay type: ADME; conditions: cattle, isolated protein; summary of the method: as §3
Albumin [32] = target: T1, Albumin; test: Binding affinity to bovine serum albumin assessed as decrease in fluorescence intensity peak1 at 1.71 x 10^-5 mol/L at pH 7.4 at 293K by three-dimensional fluorescence spectroscopy analysis; assay type: ADME; set-up: scale not given: the % may be the effect or the level left; conditions: cattle, isolated protein, pH 7.4, 17.1 µM
Albumin [33] = target: T1, Albumin; test: Binding affinity to bovine serum albumin assessed as decrease in fluorescence intensity at 1.5 x 10^-5 mol/L at pH 7.4 by fluorescence spectroscopy in presence of glycine; assay type: ADME; conditions: cattle, isolated protein, pH 7.4, 15 µM; summary of the method: as §1
Albumin [34] = target: T1, Albumin; test: Binding affinity to bovine serum albumin assessed as quenching constant at pH 7.4 at 303K by fluorescence spectroscopic analysis; assay type: ADME; conditions: cattle, isolated protein; summary of the method: as §3
Albumin [35] = target: T1, Albumin; test: Binding affinity to bovine serum albumin assessed as decrease in fluorescence intensity at 1.5 x 10^-5 mol/L at pH 7.4 by fluorescence spectroscopy in presence of tryptophane; assay type: ADME; conditions: cattle, isolated protein, pH 7.4, 15 µM; summary of the method: as §1
Albumin [36] = target: T1, Albumin; test: Binding affinity to bovine serum albumin assessed as decrease in fluorescence intensity at 1.5 x 10^-5 mol/L at pH 7.4 by fluorescence spectroscopy in presence of lysine; assay type: ADME; conditions: cattle, isolated protein, pH 7.4, 15 µM; summary of the method: as §1
Albumin [37] = target: T1, Albumin; test: Binding affinity to bovine serum albumin assessed as stem-volmer quenching constant at pH 7.4 at 303K by fluorescence spectroscopic analysis; assay type: ADME; conditions: cattle, isolated protein; summary of the method: as §2

Activity (Albumin [1]): Not Active
Activity (Albumin [2]): Active
Activity (Albumin [3]): Not Active
Activity (Albumin [4]): Active
KSV (Albumin [5]): 9.03 ×10³ L/mol
Activity (Albumin [6]): Not Active
Activity (Albumin [7]): Not Active
Activity (Albumin [8]): Not Active
Kq (Albumin [9]): 9.4 ×10¹¹ L/mol/s
Kq (Albumin [10]): 9.03 ×10¹¹ L/mol/s
Activity (Albumin [11]): Not Active
Activity (Albumin [12]): 42%
Kb (Albumin [13]): 1.77 ×10³ L/mol
Activity (Albumin [14]): Active
Kb (Albumin [15]): 2.12 ×10³ L/mol
Activity (Albumin [16]): Active
Activity (Albumin [17]): Not Active
Kb (Albumin [18]): 3.89 ×10³ L/mol
Activity (Albumin [19]): Not Active
Activity (Albumin [20]): Active
Activity (Albumin [21]): 37.24%
Activity (Albumin [22]): Not Active
KSV (Albumin [23]): 8.54 ×10³ L/mol
Activity (Albumin [24]): Not Active
KSV (Albumin [25]): 9.4 ×10³ L/mol
Activity (Albumin [26]): Active
Kb (Albumin [27]): 2.82 ×10³ L/mol
Activity (Albumin [28]): Not Active
Activity (Albumin [29]): Active
Activity (Albumin [30]): Not Active
Kq (Albumin [31]): 8.54 ×10¹¹ L/mol/s
Activity (Albumin [32]): 25.16%
Activity (Albumin [33]): Active
Kq (Albumin [34]): 8.76 ×10¹¹ L/mol/s
Activity (Albumin [35]): Active
Activity (Albumin [36]): Active
KSV (Albumin [37]): 8.76 ×10³ L/mol
SMILES: CCCCCCCCCCCCCCCCCCN1C(=O)c2cccc3c(OCCOCCCC)ccc(c23)C1=O
